# Experimental data reported in PubChem BioAssay AID720702 (The Scripps Research Institute Molecular Screening Center, 2013).
# Values joined by “and” are separate entries in the source; they are usually repeats but may differ in a detail not shown here. Equal values may be shown once. Out of some 370,000 compounds screened, about 1,200 (0.32%) were called active.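 How the source made its calls: active means inhibition above the mean of all tested compounds plus 3 SD, set per campaign (cut at about 25% in these data); inactive means the rest.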 The sample as a whole holds a higher share of actives than the screen did.
# Biological target: Tyrosyl-DNA phosphodiesterase 2 (Homo sapiens) (UniProt O95551)
# Experiment: human TDP2 enzyme inhibitors, primary screen, biochemical, epi absorbance, recombinant enzyme (AID 720702);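 further: 0% = DMSO with enzyme and 100% = buffer with substrate but no TDP2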
# Details: recombinant TDP2, T5PNP hydrolysis, p-nitrophenol absorbance 415 nm; at 12.8 µM; active compounds read high
# In short: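 Evaluation: % inhibition relative to enzyme-containing and enzyme-free wells. Material: recombinant human TDP2. Benchmarks: enzyme-free and DMSO wells. Timing: enzyme reaction with compound for 2 h at 37 °C. Compound dosing: 12.8 µM only. Measured by: p-Nitrophenol epi absorbance. Reagent: T5PNP substrate at 5 mM, a TopII-DNA adduct mimic. Replication: single well per compound.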
# Chain of Tyrosyl-DNA phosphodiesterase 2 (Homo sapiens) (O95551 whole entry, looked up): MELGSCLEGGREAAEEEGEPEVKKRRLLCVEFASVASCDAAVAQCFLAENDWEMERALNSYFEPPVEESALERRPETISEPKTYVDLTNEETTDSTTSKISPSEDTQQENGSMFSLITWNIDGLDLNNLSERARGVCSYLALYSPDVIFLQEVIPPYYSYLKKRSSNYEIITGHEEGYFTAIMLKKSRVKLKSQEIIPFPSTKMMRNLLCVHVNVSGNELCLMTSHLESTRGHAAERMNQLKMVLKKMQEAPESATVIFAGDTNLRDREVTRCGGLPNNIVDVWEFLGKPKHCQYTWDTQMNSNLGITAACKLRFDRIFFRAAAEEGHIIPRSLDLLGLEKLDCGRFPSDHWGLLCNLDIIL
row,SMILES,inhibition
1,Nn1cnnc1N/N=C/c1cc([N+](=O)[O-])c(Cl)cc1Cl,39.5% (active)
2,N#Cc1ccc(C(=O)Nc2nc(-c3cccs3)c(C(=O)C(F)(F)F)s2)cc1,-0.4% (inactive)
3,CCOC(=O)c1nc(N)sc1C(=O)OCC,-14.1% (inactive)
4,CCc1ccc(-c2nn(-c3ccccc3)cc2CSC(=N)N)cc1,-12% (inactive)
5,COP(=O)(O)CNC(=O)OCc1ccccc1,-6.21% (inactive)
6,CCOC(=O)c1c(C)n(C)c2ccc(OC)c(NS(=O)(=O)CC)c12,-7.66% (inactive)
7,CCN(CC)CCCN=C(N)N,1.59% (inactive)
8,Cc1nn(-c2ccccc2)c2c1C(c1ccc(F)cc1)C(C#N)=C(N)O2 (stereo unspecified),78.5% (active)
9,O=C1CC(c2ccc3c(c2)OCO3)N=C2N(CC3CC3)C/C(=C/c3ccccc3)N12 (stereo unspecified),7.53% (inactive)
10,CCOC(=O)N1CCC(C(N)=O)CC1,4.66% (inactive)
11,CC1(OC(=O)C2CCCC2)C(=O)C=C2C=C(c3ccc(C#N)cc3)OC=C2C1=O (stereo unspecified),0.49% (inactive)
12,CCCS(=O)(=O)NC(=O)C1(C)CCN(C(=O)c2sccc2C)C1 (stereo unspecified),-5.34% (inactive)
13,NC1=CC(=O)C(=O)c2cccnc21,70.4% (active)
14,COc1ccc(/C=C2/C(=O)N(c3ccccc3)N=C2C)c(OC)c1,3.07% (inactive)
15,Cc1ccc(-n2c(SCC(=O)Nc3ccc(S(=O)(=O)Nc4nccs4)cc3)nnc2-c2cccnc2)cc1,-18.4% (inactive)
16,Cc1ccc(S(=O)(=O)/N=C2\C=C(NS(=O)(=O)c3ccc(C)cc3)C(=O)c3ccccc32)cc1,4.19% (inactive)
17,c1ccc(Cc2cc[n+](Cc3ccccc3)cc2)cc1,6.8% (inactive)
18,O=S(=O)(c1ccc2c(c1)OCCCO2)N1CCN(S(=O)(=O)c2c(F)cccc2F)CC1,-13.6% (inactive)
19,c1coc(CCNc2ncnc3ccc(-c4ccc5c(c4)OCO5)cc23)c1,0.8% (inactive)
20,Cc1ccc(C(=O)Nc2c(-c3ccccc3)[nH][nH]c2=O)cc1,44.4% (active)
21,Cc1ccc(C)c(CN2CCC(CNC(=O)C3CCCN(c4ncnc5c4nc4n5CCCCC4)C3)CC2)c1 (stereo unspecified),-0.02% (inactive)
22,Oc1c(C=Nc2cccc3nsnc23)ccc2ccccc12,59.5% (active)

row,SMILES,inhibition
1,CCC[C@H]1C(=O)CC[C@@]23CCCN2C(=O)CCC[C@@H]13,2.8% (inactive)
2,COC(=O)[C@]12C[C@H](CC(=O)NCCc3ccccc3OC)C(=O)N(Cc3ccccc3)C1=C[C@H](C(C)C)O[C@@H]2C1CC1,-7.01% (inactive)
3,O=C(NCc1ccccc1Cl)C(=O)NCC1CCCN1S(=O)(=O)c1cccs1 (stereo unspecified),25.5% (active)
4,O=C(Nc1cc(F)cc(F)c1)OC1CCC12CCC(c1ccccc1)CC2 (stereo unspecified),3% (inactive)
5,Cc1coc2c(O)cc3c(c12)OC1(N2CCCCC2)C(=O)NCCCC31 (stereo unspecified),24.4% (inactive)
6,Cc1nc([N+](=O)[O-])cn1CC(=O)Nc1ccc(Cl)cc1,7.84% (inactive)
7,O=C(CSc1nc2sc3c(c2c(=O)n1-c1ccccc1)CCCC3)NN=Cc1ccc(OCc2ccccc2)cc1,8.18% (inactive)
8,Cc1nc2c(C(=O)NCc3cccs3)cnn2c(C)c1Cc1ccc(F)cc1,6.37% (inactive)
9,Cc1cc(C)c(S(=O)(=O)c2ccc(F)cc2C)c(=O)[nH]1,8.26% (inactive)
10,COC1=C[C@H](C(=O)NCCNC(C)=O)[C@H](C)[C@@H](c2ccccc2)CC1=O,6.52% (inactive)
11,COC(=O)[C@]12C[C@H](CC(=O)N3CCOCC3)C(=O)N(Cc3ccc(Cl)cc3Cl)C1=C[C@H](COCc1ccccc1)O[C@@H]2C,12.9% (inactive)
12,CC1=C2C(=O)OC(c3ccoc3)C2(C)CCC1 (stereo unspecified),-14.5% (inactive)
13,COCCCNC(=O)c1ccc(CNS(=O)(=O)c2ccc(NC(C)=O)cc2)cc1,-0.2% (inactive)
14,COc1cccc(NC(=O)[C@H](Cc2c[nH]c3ccccc23)NC(=O)[C@@H]2Cc3ccccc3CN2)c1,-6.32% (inactive)
15,COCCNc1nnc(SCC(=O)NNC(=O)c2ccco2)s1,5.04% (inactive)
16,C=CCn1c(SCc2ccc(Cl)c(Cl)c2)nnc1C(CO)NC(=O)c1ccc(OC)cc1 (stereo unspecified),-1.56% (inactive)
17,Cc1ccc(S(=O)(=O)NNC(=S)NC(C)(C)C)cc1,0.38% (inactive)
18,CCN(CC)CCCC(C)n1c2nc(=O)[nH]c(=O)c-2nc2cc(Cl)ccc21 (stereo unspecified),24.6% (active)
19,CCOC(=O)N1CCC(c2cc(=O)n(-c3ccccc3)[nH]2)CC1,79.4% (active)
20,Cc1ccc(NC(=O)Cc2nnc(SCC(=O)Nc3nncs3)n2C)cc1,9.72% (inactive)
21,CCCCC(=O)N[C@@H]1CC[C@@]23CCCN2C(=O)CCC[C@H]3[C@H]1C,-3.42% (inactive)
22,COc1ccc2c(c1)C(=O)Nc1cc(Cl)ccc1N2,-17% (inactive)

row,SMILES,inhibition
1,COC(=O)c1cc(S(=O)(=O)N2CCN(C(=O)C3CCCO3)CC2)cn1C (stereo unspecified),-2.33% (inactive)
2,CCOC(=O)c1ccc(NC(=O)c2c(NCc3ccccc3)[nH]c(=O)[nH]c2=O)cc1,1.1% (inactive)
3,COC(CNC(=O)[C@H](Cc1ccccc1)NC1(C(=O)NC2CCCCC2)CCCCC1)OC,-1.87% (inactive)
4,CCCn1c2ccccc2c2cnn(CC(=O)NCCCN3CCCCC3CC)c(=O)c21 (stereo unspecified),-29.8% (inactive)
5,CCOC(=O)[C@]12CCCCC/C=C\1N(Cc1ccc(OC)cc1)C(=O)[C@H]2CC(=O)NCCCN1CCCC1=O,-4.43% (inactive)
6,CC1=NN(c2ccc(Cl)c(C(=O)O)c2)C(=O)/C1=C/c1ccc(-c2ccccc2[N+](=O)[O-])o1,36.1% (active)
7,COc1ccc(CCC(C)N2CCc3ccccc3C2)cc1 (stereo unspecified),-2.33% (inactive)
8,O=C1C2C3C=CC(C4CC34)C2C(=O)N1/N=C/c1ccc(-c2ccccc2[N+](=O)[O-])o1 (stereo unspecified),11.7% (inactive)
9,O=C(NCCCc1ccccc1)[C@H](Cc1ccccc1)NC1(C(=O)NCCc2c[nH]c3ccccc23)CCC1,2.05% (inactive)
10,CC(=O)Nc1ccc(S(=O)(=O)NC(C)C(=O)OCCOc2ccc(F)cc2)cc1 (stereo unspecified),3.48% (inactive)
11,CCOC(=O)C1=C(C(=O)OCC)C2N(Cc3ccc(C#N)cc3)c3ccccc3[C@@]23C[C@@H](C(=O)OC)N(S(=O)(=O)c2ccc(F)cc2)C3=N1 (stereo partly specified),3.59% (inactive)
12,CC1(C)OC(=O)C(=CSc2ccc(C(C)(C)C)cc2)C(=O)O1,-0.61% (inactive)
13,COCCn1nnnc1C(c1cc2ccc(OC)cc2[nH]c1=O)N1CCc2ccccc2C1 (stereo unspecified),41.1% (active)
14,Clc1ccc(-n2c(COc3ccccc3)nnc2SCc2nc3ccccc3[nH]2)cc1,-3.9% (inactive)
15,CCc1ccc(OCC(=O)OC(C)C(=O)NC2CC2)cc1 (stereo unspecified),-6.8% (inactive)
16,O=C(NC1=CC(=O)c2ccccc2C1=O)c1ccccc1,44.5% (active)
17,C=CCn1c(N)c(C(=O)OCC(C)C)c2nc3ccccc3nc21,30.5% (active)
18,CC1CCCC(NC(=O)c2cc(S(=O)(=O)N3CCCCC3)ccc2Cl)C1C (stereo unspecified),5.78% (inactive)
19,CCOC(=O)C1=C(C)OC(N)=C(C#N)C1c1cncc(-c2ccc(F)cc2)c1 (stereo unspecified),2.25% (inactive)
20,COc1ccc(-c2csc(Nc3ccc(O)cc3)n2)cc1,26.4% (active)
21,C=CCN1CN(S(=O)(=O)c2ccc(OC)cc2)c2nc3ccccc3nc21,-10.2% (inactive)
22,O=C(CN1C(=O)CSC1=O)N1CCCC(Nc2ccc(F)cc2)C1 (stereo unspecified),-8.75% (inactive)

row,SMILES,inhibition
1,Oc1ccc(N=Cc2c(O)ccc3ccccc23)cc1,29.3% (active)
2,CCN(CC(=O)NCc1cccs1)c1nnnn1-c1ccccc1,-4.19% (inactive)
3,C[C@H](C(=O)N(C)c1ccccc1)[C@@H](O)c1ccc2ccccc2c1,6.57% (inactive)
4,CC(C)(C)NC(=O)C(c1cccnc1)N(C(=O)c1cnco1)c1ccc(C(C)(C)C)cc1 (stereo unspecified),6.07% (inactive)
5,COC(=O)C1CN(Cc2cn(Cc3ccc(F)cc3)nn2)CCS(=O)(=O)N1Cc1ccc(Cl)cc1 (stereo unspecified),-3.71% (inactive)
6,Cc1sc2nc(SCC(=O)c3ccc(O)c(O)c3)n(Cc3ccco3)c(=O)c2c1C,-1.34% (inactive)
7,COc1ccc(C(=O)NCc2ccc(Cl)cc2)cc1S(=O)(=O)N1CCCC1,-0.23% (inactive)
8,COc1ccccc1CCNC(=O)C(=O)NCCC1CCCCN1S(=O)(=O)c1cccs1 (stereo unspecified),-2.28% (inactive)
9,O=C(CN1CCN(c2cccc(Cl)c2)CC1)Nc1ccc(S(=O)(=O)N2CCOCC2)cc1,-4.18% (inactive)
10,C=CCn1c(P(C)(=O)O)nc2ccccc21,2.29% (inactive) and 0.31% (inactive)
11,O=C1OC(Oc2ccc(Br)cc2)(c2ccccc2)c2ccccc21 (stereo unspecified),-5.92% (inactive)
12,O=C(NCc1ccc(Cl)cc1)C(=O)NCC1CCCN1S(=O)(=O)c1cccs1 (stereo unspecified),6.77% (inactive)
13,Cc1cccc(C(=O)OCC(=O)Nc2sccc2C(N)=O)c1C,-12.7% (inactive)
14,Cc1ccc(S(=O)(=O)N2CCC(C(=O)NCCC3=CCCCC3)CC2)cc1C,33.1% (active)
15,COc1ccc(-c2ccc3c(n2)CCCN3S(=O)(=O)c2ccc(C)cc2)cc1,4.76% (inactive)
16,C=CCO/N=C(\C)c1c(O)c(C)c(-c2ccccc2)n(-c2ccccc2)c1=O,-4.01% (inactive)
17,CCCCNC(=O)CCn1nc(-c2ccc(Cl)cc2)ccc1=O,29.2% (active)
18,CCN1C(=O)c2cccc3c(S(=O)(=O)Nc4ccccc4O)ccc1c23,-2.02% (inactive)
19,COc1ccc(CSc2nnc(SCC(=O)Nc3ccccc3C(F)(F)F)s2)cc1,-0.45% (inactive)
20,Cc1ccc(C2=CCN(C)C(=O)N2c2ccc(Cl)cc2)cc1,8.05% (inactive)
